Bioassay records deposited in PubChem by Johns Hopkins Ion Channel Center.
Most compounds without a hit are left out; they make up all but 3.7% or so of the library.
hERG protect = hERG (human) protection from proarrhythmic block; CHO-hERG, FluxOR thallium flux, dofetilide IC70 present; activation (rescue from dofetilide block), less the hit threshold, % at 10 µM; 310,000 compounds, 0.51% hits;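 active means activation above the mean of controls blocked by dofetilide plus 5 SD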;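 further: thallium influx through hERG after potassium depolarization seen as dye fluorescence rise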
KCNQ1 act = potentiators or activators of human KCNQ1 potassium channel. P51787. CHO-K1 KCNQ1, thallium flux FluxOR fluorescence; active compounds read high. B-score at 10 µM. 310,000 compounds, 0.35% hits. AID 2648;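 active means fluorescence ratio B-score, a plate-corrected score, at least three library SD, with initial intensity B-score within 5 SD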
Target sequence (P51787 whole entry, looked up): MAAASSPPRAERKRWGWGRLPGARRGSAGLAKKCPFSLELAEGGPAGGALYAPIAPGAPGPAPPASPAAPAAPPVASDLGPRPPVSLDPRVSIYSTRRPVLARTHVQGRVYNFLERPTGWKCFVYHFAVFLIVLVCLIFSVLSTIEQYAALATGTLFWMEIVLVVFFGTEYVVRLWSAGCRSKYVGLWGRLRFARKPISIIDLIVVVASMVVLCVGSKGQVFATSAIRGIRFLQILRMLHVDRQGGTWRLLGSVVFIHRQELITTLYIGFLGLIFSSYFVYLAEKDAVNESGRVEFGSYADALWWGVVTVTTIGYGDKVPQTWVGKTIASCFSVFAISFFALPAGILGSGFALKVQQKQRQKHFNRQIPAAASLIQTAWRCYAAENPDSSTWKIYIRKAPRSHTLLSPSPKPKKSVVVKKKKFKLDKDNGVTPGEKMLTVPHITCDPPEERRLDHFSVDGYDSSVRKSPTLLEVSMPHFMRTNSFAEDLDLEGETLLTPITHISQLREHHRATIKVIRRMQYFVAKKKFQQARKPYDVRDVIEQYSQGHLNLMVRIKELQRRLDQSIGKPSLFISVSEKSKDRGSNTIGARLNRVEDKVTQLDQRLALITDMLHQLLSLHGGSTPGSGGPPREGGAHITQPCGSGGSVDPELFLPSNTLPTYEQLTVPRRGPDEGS
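System: Stable KCNQ1 CHO-K1 line | Incubation: 90 min dye loading and 20 min compound exposure, both at room temperature | Measure: Ratio B score | Medium: Assay buffer for compound exposure, DMSO matched across wells | Compound dosing: Single-concentration screen | Probe or stimulus: K+/Tl+ depolarizing stimulus | Measured by: Kinetic FluxOR fluorescence, 10 s baseline plus 110 s post-stimulus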
KCNQ1 block = human KCNQ1 channel inhibition | 310,000 compounds, 1.3% hits | P51787 | B-score at 10 µM | CHO-K1 KCNQ1, FluxOR thallium flux fluorescence; active compounds read high;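 active means compounds whose thallium flux B-score, printed positive for inhibition, exceeds three library SD while starting fluorescence stays within three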;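 further: channel opened by potassium depolarization with thallium stimulus after 20 min compound exposure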
Kir21 inh = inhibitors of mouse Kir2.1 inward-rectifier potassium channel; 310,000 compounds, 0.85% hits; HEK293-Kir2.1, FluxOR thallium flux fluorescence; active compounds read low; AID 1672; B-score at 10 µM; P35561;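 active means fluorescence ratio B-score at or below minus 3 SD of library scores, with starting-brightness B-score within 2 SD, cut at about -4.2 in these data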;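 further: channel flux triggered by added potassium and thallium sulfate stimulus; B-score of peak minus minimum fluorescence over baseline after thallium stimulus; more negative B-score means stronger Kir2.1 block with less thallium influx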
KCNK3 block = human KCNK3 channel inhibition, primary screen; O14649; CHO-KCNK3 thallium flux, FluxOR fluorescence; active compounds read low; B-score at 10 µM; 340,000 compounds, 0.84% hits; AID 602410;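 active means B-score under library mean minus 4 SD, starting fluorescence ratio at most library mean plus 5 SD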;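 further: more negative B-score means stronger inhibition of thallium flux through KCNK3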
KCNK9 block = human KCNK9 channel inhibition | Q9NPC2 | HEK293 KCNK9, FluxOR thallium flux fluorescence; active compounds read low | B-score at 10 µM | 310,000 compounds, 1.2% hits;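 active means ratio B-score over 3 SD below the library mean, with starting fluorescence within 5 SD of its mean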;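 further: negative B-score means less thallium flux so channel inhibition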
KCNK9 inh conf = confirmation of human KCNK9 potassium channel inhibitors. AID 492992. 4,900 compounds, 43% hits. shares compounds with KCNK9 block. HEK293 KCNK9 cells, FluxOR thallium flux fluorescence. inhibition, % at 10 µM;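 active means thallium signal inhibited by more than 5 SD of the compound-free buffer control wells, on both duplicate plates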;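 further: 0% = assay buffer control wells without compound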
Kir2-1 spec = tests whether KCNK9 modulators also affect mouse Kir2.1. shares compounds with KCNK9 block. 4,900 compounds, 4% hits. Kir2.1 cells, FluxOR thallium flux fluorescence. inhibition, % at 10 µM. AID 492993;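 active means thallium signal drop more than 5 SD beyond the mean of the no-compound control wells, seen in both duplicate plates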;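 further: signal is fluorescence rise after thallium addition divided by baseline fluorescence; plate controls were assay buffer only for no effect and full block by chlorpromazine control for full effect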
KCNK9 uninduced = second counter-screen for KCNK9 modulators: effect in non-induced cells | inhibition, % at 10 µM | non-induced KCNK9-HEK293, FluxOR thallium flux | 4,900 compounds, 40% hits | shares compounds with KCNK9 block | AID 492997;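 active means thallium signal drop beyond 5 SD of the untreated control mean, on both duplicate plates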;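 further: plate controls were buffer only IC0 wells for no effect and SID17386958 at its maximal inhibitory level for full effect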
Numbers without * were called inactive; i = inactive; . = no result given.

SMILES	hERG protect	KCNQ1 act	KCNQ1 block	Kir21 inh	KCNK3 block	KCNK9 block	KCNK9 inh conf	Kir2-1 spec	KCNK9 uninduced
CCC1=NN2C(=N)/C(=C\c3cccn3-c3ccc(Cl)cc3)C(=O)N=C2S1	-6.5	i	i	0.76	i	i	i	i	i
Cc1ccc(S(=O)(=O)NCc2cccnc2)cc1C(=O)N1CCCC1	-6.2	i	i	-1.34	i	i	.	.	.
CC12CCC(=O)C=C1CCC1C2C(O)CC2(C)C(c3csc(N)n3)CCC12 (centres undefined)	.	.	.	.	i	.	.	.	.
Cc1ccccc1NC(=S)N(CCc1c(C)[nH]c2ccc(F)cc12)Cc1ccncc1	-10.9	i	i	-2.61	i	i	.	.	.
Cc1csc(NC(=O)CSc2nc3ccccc3c3c2CCCC3)n1	-1.2	i	i	1.61	i	i	i	i	i
O=C(c1ccncc1)N1CCCC(N2CCN(c3cccc(C(F)(F)F)c3)CC2)C1 (centres undefined)	-12.9	i	i	0.13	i	i	.	.	.
O=C(CSc1nc(O)cc(=O)[nH]1)N1c2ccccc2CCc2ccccc21	-14.1	i	i	-0.42	i	i	.	.	.
Cc1cc2ccccn2c1C(=O)Nc1cccc(Cl)c1	-28.9	i	i	-0.13	i	i	.	.	.
O=c1cc(-c2ccccc2)nc2c(-c3ccccc3)c(C(F)(F)F)[nH]n12	54.3*	13*	i	-0.04	i	i	i	i	i
CCOc1cc(CNc2ccc(Br)cc2)cc(Br)c1OCC(=O)NC(C)(C)C	2.2	i	i	-0.15	i	-9.18*	47.0%*	i	40.5%*
CC(=O)NC(=S)Nc1ccc(NC(=S)NC(=O)c2cccs2)cc1	-1.8	i	i	1.55	i	i	.	.	.
COc1ccc(OC)c(C(=O)c2coc3ccc(O)c(CN(C)C)c23)c1	-1.1	i	i	0.1	i	i	.	.	.
O=C(OCc1cc(=O)n2cc(Br)ccc2n1)c1ccc(Cl)c(S(=O)(=O)NCc2ccccc2)c1	-9.5	i	i	1.72	i	-10.9*	i	i	i
N#C/C(=C/c1ccc(N2CCCCCC2)o1)c1ccc(Cl)cc1	-30.9	i	7*	-3.77	i	-10.4*	60.0%*	i	78.0%*
O=C(COC(=O)C1=COCCO1)NCc1ccc(F)cc1	-16.8	i	i	1.07	i	i	.	.	.
N#Cc1cnn2c3c(cnc12)C(=O)N1CCc2ccccc2C1C3 (centres undefined)	-10.2	i	i	1.89	i	i	.	.	.
O=C(COc1ccccc1[N+](=O)[O-])Nc1ccc2oc(=O)ccc2c1	-4.2	i	i	0.26	i	-9.63*	i	i	i
O=S(=O)(NC(CO)Cc1ccccc1)c1ccc(Br)cc1F (centres undefined)	.	.	.	.	i	.	.	.	.
CCN1C(=O)[C@H]2[C@@H](c3ccc(-c4ccc(C(C)=O)cc4)cc3)N[C@@](Cc3ccccc3)(C(=O)OC)[C@H]2C1=O	-5.3	i	i	0.05	i	i	.	.	.
COc1cccc(Sc2nc(-c3ccccc3)ncc2S(C)(=O)=O)c1	-5.3	i	i	0.49	i	i	.	.	.
Cc1ccccc1OCc1nc2ccccc2c(=O)n1/N=C/c1cccc([N+](=O)[O-])c1	-9.4	i	i	2.72	i	-8.81*	i	i	i
N#Cc1cccc(NCC(=O)Nc2ccc3c(c2)OCCO3)c1	-12.3	i	i	-1.88	i	i	.	.	.
CCN1N=C(C)C=C(c2ccccc2)n2c1nc1ccccc12	-12.1	i	i	-0.48	i	i	.	.	.
CC(=O)c1cccc(NC(=O)c2ccc(N(Cc3ccccc3)S(C)(=O)=O)cc2)c1	-13.3	i	i	-0.67	i	i	.	.	.
Cc1ccc(-c2nc(S(=O)(=O)c3ccccc3)c(SCC(=O)NCC3CCCO3)o2)cc1 (centres undefined)	-7.0	i	i	0.09	i	i	.	.	.
SMILES	hERG protect	KCNQ1 act	KCNQ1 block	Kir21 inh	KCNK3 block	KCNK9 block	KCNK9 inh conf	Kir2-1 spec	KCNK9 uninduced
Nc1nonc1-c1nc2ccccc2n1CC(=O)Nc1ccccc1	-3.8	i	i	-2.69	i	i	.	.	.
CNC(=O)c1c(NC(=O)C2=COCCO2)sc(C)c1C	-2.3	i	i	-0.94	i	i	.	.	.
CC1=C(C(=O)N2CCCC(N3CCN(c4cccc(C(F)(F)F)c4)CC3)C2)OCCO1 (centres undefined)	-10.2	i	i	0.41	i	i	i	i	i
Cc1nnc(SCC(=O)N2CCC(c3noc4ccc(F)cc34)CC2)s1	-11.2	i	i	0.48	i	i	.	.	.
CCOC(=O)c1c(C)n(C)c2ccc(O)c(CN3CCN(C)CC3)c12	-7.2	i	i	-0.52	i	i	.	.	.
CCN(CC)CCOc1ccc(/C(=C(/Cl)c2ccccc2)c2ccccc2)cc1	-32.5	i	8*	0.61	i	i	i	i	i
O=C(N[C@@H](Cc1ccc(Br)cc1)C(=O)O)OCC1c2ccccc2-c2ccccc21	-5.5	i	i	-0.01	i	i	i	i	i
COc1cc(Cl)c(CN2CCCC(CO)(Cc3ccccc3)C2)cc1OC (centres undefined)	-4.7	i	i	-2.52	i	i	.	.	.
CCOC(=O)c1c(-c2cccs2)csc1NC(=O)COC(=O)c1c(C)noc1C	-17.0	i	i	0.24	-8.9*	i	i	i	i
Cc1cc(C2(c3ccc(O)c(C)c3)OC(=O)c3ccccc32)ccc1O	-5.8	i	i	-2.01	i	-12.2*	55.0%*	i	i
CC1CCN(C(=O)COC(=O)c2ccc(F)c(S(=O)(=O)N3CCOCC3)c2)CC1	-4.6	i	i	-0.59	i	i	i	i	i
CC(=O)OCCCN(C)CC/C=C1/c2ccccc2CSc2ccccc21	-10.6	i	i	-1.89	i	i	i	i	i
Cc1cc(=O)c2c([nH]1)c(C)cc1[nH]c(C)c(C)c12	.	.	.	.	i	.	.	.	.
Cc1ccc(-c2nc3ncccc3o2)cc1NC(=O)c1cccs1	-5.0	i	i	0.04	i	i	.	.	.
